# Experimental data of several laboratories.
# Protocols differ between the studies behind these lines.
# SMO: Protein smoothened (SMO, Homo sapiens, UniProt Q99835)
# CAMK4: Calcium/calmodulin-dependent protein kinase type IV (CAMK4, Homo sapiens, UniProt Q16566)
SMILES,target,test,setting,endpoint,result
COc1cc(C(=O)NC(N)=Nc2ccc(C)c(NC(=O)c3ccc(-c4ccccc4)cc3)c2)cc(OC)c1OC,SMO,"GTPγS binding, agonist, radiometric",cell membranes,Emax,-88.6%
O=C(Nc1cccnn1)N1CCN([C@@H]2CCOc3cc(C(F)(F)F)ccc32)CC1,"Caspase-3 (CASP3, Homo sapiens, UniProt P42574)","cell-free assay, inhibitor",20 µM,inhibition,1%
CC1=C2C[C@H]3[C@@H](CC=C4C[C@@H](O)CC[C@@]43C)[C@@H]2CC[C@]12O[C@@H]1C[C@H](C)CN[C@H]1[C@H]2C,"Protein smoothened (SMO, Homo sapiens, UniProt Q99835, D473H)","GTPγS binding, agonist, radiometric",cell membranes,Emax,-107%
COc1cccc2c1cc([N+](=O)[O-])c1c(C(=O)O)cc3c(c12)OCO3,"Ubiquitin carboxyl-terminal hydrolase 51 (USP51, Homo sapiens, UniProt Q70EK9)","enzyme activity, inhibitor",5 µM,inhibition,36%
Cc1ncc(C)n2nc(/C=C/c3nc(N4CCCC4)cc(N4CCOCC4)n3)nc12,"Angiotensin-converting enzyme (ACE, Homo sapiens, UniProt P12821)","enzyme activity, inhibitor",10 µM,inhibition,-13%
Cc1nn(C)cc1-c1nc2c(N3CCN(Cc4ccc(Cl)cc4)CC3)c(Cl)cnc2[nH]1,CAMK4,"binding, competition with immobilised ligand",1 µM,remaining binding,100%
CCN(CC)CCCC[C@H](NC(=O)[C@H](CC(C)C)NC(=O)[C@H](C)NC(=O)[C@H](Cc1ccccc1)NC(=O)c1ccc(C(C)(C)C)cc1)C(=O)N[C@@H](CO)C(=O)OC,"Bromodomain and PHD finger-containing protein 3 (BRPF3, Homo sapiens, UniProt Q9ULD4)","thermal stability, DSF",25 µM,ΔTm,0 °C
Cc1cnc(-c2cc(N3CCN(C(=O)CCS(C)(=O)=O)CC3)ncc2Cl)c(C)c1,SMO,"GTPγS binding, agonist, radiometric",cell membranes,Emax,-60.4%
Nc1ncc(-c2nc(N3CCOCC3)nc(N3CCOCC3)n2)c(C(F)F)n1,"Mitogen-activated protein kinase 15 (MAPK15, Homo sapiens, UniProt Q8TD08)","binding, competition with immobilised ligand",10 µM,remaining binding,100%
CC[C@H](C)[C@@H](C(=O)O[C@@H](CC(C)C)C(=O)N[C@@H](CC(C)C)C(=O)N[C@@H](C)/C=C/C(=O)N1C(=O)C=C(OC)[C@@H]1C)N(C)C,"FP2A (Plasmodium falciparum, UniProt Q8I6U4)","enzyme activity, inhibitor, fluorescence",pH 6,kinact/KI,58600 M⁻¹ s⁻¹
C#Cc1n[nH]c2c(-c3cn(C(C)c4ccccn4)c(=O)[nH]c3=O)cc(F)cc12 (stereo not drawn),"Fibroblast growth factor receptor 2 (FGFR2, Homo sapiens, UniProt P21802)","enzyme activity, inhibitor",1 µM,inhibition,-6%
COc1ncccc1-c1cnn2ccc(N3CCN(C(=O)OC(C)C)CC3)nc12,CAMK4,"binding, competition with immobilised ligand",1 µM,remaining binding,100%
